Measurements taken from ChEMBL document CHEMBL1123487, “Zwitterionic 3'-O-acyl derivatives of thymidine 5'-phosphate as potential sources of intracellular thymidine 5'-phosphate in cells in culture” (J Med Chem, 1986).
Several values for one entry are separate records, joined by “and”; a condition that tells them apart may be missing. Equal values may be shown once.

Tests used:
[1] = test system: L929; experiment: Rate of incorporation of [3H]dC into DNA in mouse L929 cells at 10e-4 concentration; units=cpm/hx 5*10e5 cells; assay type: functional
[2] = Compound was evaluated for the Hydrolysis rate in aqueous 50 mM Potassium Phosphate; assay type: ADME; conditions: aqueous potassium phosphate buffer
In short: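 5 mM ester in aqueous 50 mM potassium phosphate, pH 7.6, held at 37 °C. Release of free nucleotide followed by paper electrophoresis at pH 3.6 (thymidine release by silica TLC, UV inspection). log(residual ester) plotted against time; t1/2 read graphically from the linear pseudo-first-order plot.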

[3] = test system: L929; experiment: Rate of incorporation of [3H]-dC into DNA in mouse L929 cells at 10e-4 concentration; units=cpm/hx 5*10e5 cells; assay type: functional
[4] = test system: LM; experiment: Effect on DNA synthesis in mouse LM(TK-) cells blocked in DNA synthesis with Aminopterin at 10e-4 M; assay type: functional
In short: (§1)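 LM(TK-) mouse fibroblasts, 5×10^5 or 1×10^6 per 6-cm dish, grown overnight in DMEM/10% FBS at 37 °C, 5% CO2. Blocked 3 h in medium with heat-inactivated serum, aminopterin 1 μg/mL, glycine and hypoxanthine 15 μg/mL each, no 5'-NH2-dT. Compounds diluted from 10 mM stocks in 50% ethanol-water; controls got vehicle. Recovery 2 h, then [3H]-dC 1 μCi/mL for 1–3 h. Cold 5% TCA-insoluble counts in duplicate; enhancement = rate with compound / rate in parallel controls.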

[5] = test system: L929; experiment: Stimulation of DNA synthesis in L929 cells in the presence of 5'-NH2-dT; assay type: functional, Mus musculus
[6] = test system: L929; experiment: Stimulation of DNA synthesis in L929 cells in the absence of 5'-NH2-dT; assay type: functional, Mus musculus
In short: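 L929 cells blocked 3 h with aminopterin medium. 5'-NH2-dT (1.0 mM) was left out of the 2 h recovery medium that held the compound. Labelled with [3H]-dC 1 μCi/mL; TCA-insoluble incorporation (cpm/h per 5×10^5 cells) compared with parallel control cultures.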

[7] = test system: LM; experiment: Effect (10e-3 M) on DNA synthesis in mouse LM(TK-) cells blocked in DNA synthesis with Aminopterin; assay type: functional; in short: as §1
[8] = test system: LM; experiment: Effect (10e-4 M) on DNA synthesis in mouse LM(TK-) cells blocked in DNA synthesis with Aminopterin; assay type: functional; in short: as §1
[9] = test system: LM; experiment: Effect (10e-5 M) on DNA synthesis in mouse LM(TK-) cells blocked in DNA synthesis with Aminopterin; assay type: functional; in short: as §1
[10] = test system: LM; experiment: Effect (10e-6 M) on DNA synthesis in mouse LM(TK-) cells blocked in DNA synthesis with Aminopterin; assay type: functional
In short: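 LM(TK-) fibroblasts seeded and cultured overnight. Blocked 3 h in heat-inactivated-serum medium with aminopterin 1 μg/mL, glycine and hypoxanthine 15 μg/mL, no 5'-NH2-dT. Compound diluted from 10 mM stock in 50% ethanol-water and applied 2 h. Then [3H]dC 1 μCi/mL; acid-insoluble radioactivity measured in duplicate. Effect expressed as incorporation rate relative to parallel vehicle controls.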

[11] = test system: L929; experiment: Rate of incorporation of [3H]dC into DNA in mouse L929 cells at 10e-5 concentration; units=cpm/hx 5*10e5 cells; assay type: functional
In short: (§2)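 L929 cells seeded at 5×10^5 or 1×10^6 per dish in DMEM/10% FBS, overnight at 37 °C, 5% CO2. Blocked 3 h in medium with heat-inactivated serum, aminopterin 1 μg/mL, glycine and hypoxanthine 15 μg/mL each, and 1.0 mM 5'-NH2-dT. Test agent in the same medium for 2 h, then 1 μCi/mL [3H]dC for 1–3 h. Cold 5% TCA-insoluble counts in duplicate, scaled to cell counts.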

[12] = test system: L929; experiment: Rate of incorporation of [3H]dC into DNA in mouse L929 cells at 10e-6 concentration; units=cpm/hx 5*10e5 cells; assay type: functional; in short: as §2

With CCN(CC)CCCC[N+](CC)(CC)CCCCC(=O)O[C@H]1C[C@H](n2cc(C)c(=O)[nH]c2=O)O[C@@H]1COP(=O)([O-])O the Incorporation rate [1] was 782 c.p.m. hr-1 and 821 c.p.m. hr-1.

In the case of CCN(CC)CCC[N+](CC)(CC)CCCCC(=O)O[C@H]1C[C@H](n2cc(C)c(=O)[nH]c2=O)O[C@@H]1COP(=O)([O-])O, the half-life [2] is reported as 74 h and the Incorporation rate [3] is reported as 605 c.p.m. hr-1 and 504 c.p.m. hr-1.

With CC[N+](CC)(CC)CC[N+](CC)(CC)CCCCC(=O)O[C@H]1C[C@H](n2cc(C)c(=O)[nH]c2=O)O[C@@H]1COP(=O)([O-])[O-] the Incorporation rate [4] was 171 c.p.m. hr-1, the Incorporation rate [5] was 808 c.p.m. hr-1 and the Incorporation rate [3] was 673 c.p.m. hr-1 and 1103 c.p.m. hr-1. It also gave an Incorporation rate [6] of 5462 c.p.m. hr-1.

In the case of Cc1cn([C@H]2C[C@H](O)[C@@H](COP(=O)(O)O)O2)c(=O)[nH]c1=O [THYMIDINE MONOPHOSPHATE], the Incorporation rate [7] is reported as 596 c.p.m. hr-1 and 668 c.p.m. hr-1 and 837 c.p.m. hr-1, the Incorporation rate [8] is reported as 381 c.p.m. hr-1 and 295 c.p.m. hr-1 and the Incorporation rate [9] is reported as 323 c.p.m. hr-1 and 256 c.p.m. hr-1.

With CC[N+](CC)(CC)CCCC[N+](CC)(CC)CCCCC(=O)O[C@H]1C[C@H](n2cc(C)c(=O)[nH]c2=O)O[C@@H]1COP(=O)([O-])[O-] the half-life [2] was 85 h, the Incorporation rate [8] was 204 c.p.m. hr-1 and 147 c.p.m. hr-1 and the Incorporation rate [5] was 1135 c.p.m. hr-1. The Incorporation rate [3] was 1356 c.p.m. hr-1 and 1299 c.p.m. hr-1 and the Incorporation rate [6] was 7462 c.p.m. hr-1.

Compound CCN(CC)CC[N+](CC)(CC)CCCC(=O)O[C@H]1C[C@H](n2cc(C)c(=O)[nH]c2=O)O[C@@H]1CO.Cl.[Cl-] has a half-life [2] of 28 h.

CC[N+](CC)(CC)CCCC[N+](CC)(CC)CCCCC(=O)O[C@H]1C[C@H](n2cc(C)c(=O)[nH]c2=O)O[C@@H]1CO.[Cl-].[Cl-] gave a half-life [2] of 87 h.

With CCN(CC)CC[N+](CC)(CC)CCCC(=O)O[C@H]1C[C@H](n2cc(C)c(=O)[nH]c2=O)O[C@@H]1COP(=O)([O-])O the half-life [2] was 28 h.

CC[N+](CC)(CC)CCC[N+](CC)(CC)CCCCC(=O)O[C@H]1C[C@H](n2cc(C)c(=O)[nH]c2=O)O[C@@H]1COP(=O)([O-])[O-] showed a half-life [2] of 72 h.

CC(=O)O[C@H]1C[C@H](n2cc(C)c(=O)[nH]c2=O)O[C@@H]1CO showed a half-life [2] of 135 h.

With Cc1cn([C@H]2C[C@H](O)[C@@H](CO)O2)c(=O)[nH]c1=O [DOXRIBTIMINE] the Incorporation rate [7] was 213 c.p.m. hr-1, the Incorporation rate [8] was 228 c.p.m. hr-1 and 251 c.p.m. hr-1 and the Incorporation rate [9] was 204 c.p.m. hr-1. The Incorporation rate [10] was 185 c.p.m. hr-1, the Incorporation rate [3] was 28200 c.p.m. hr-1 and the Incorporation rate [11] was 2937 c.p.m. hr-1. The Incorporation rate [12] was 465 c.p.m. hr-1.
